This is an account of results in PMC11947739 (Alzheimer's & Dementia : Translational Research & Clinical …, 2025).

In one data set the target is human 5-HT2b receptor (Homo sapiens, UniProt P41595). Briefly: 5-HT2bR competitive radioligand binding, [125I].
Data set [1] has as its system neurology patients / AD patients. The following applies: ref 1-8 of Supporting Data; cited from earlier work.
The next data set deals with h5-HT2b and m5-HT2b. The data set can be described thus: Gq activation and β-arrestin-1 recruitment, statements covering both species. Format: cell-based, human and mouse. The following applies: absence of an activator. In outline:
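Human and mouse 5-HT2b receptors were tested in cells. Serotonin-driven Gq activation and β-arrestin-1 recruitment were read across increasing test compound concentrations. The same read-outs were taken with vehicle and no activator to capture basal (inverse agonist) activity. Data are mean ± SEM of three to four independent experiments, each in duplicate or triplicate. EC50 and Emax were derived.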

Chain of human 5-HT2b receptor (P41595 whole entry): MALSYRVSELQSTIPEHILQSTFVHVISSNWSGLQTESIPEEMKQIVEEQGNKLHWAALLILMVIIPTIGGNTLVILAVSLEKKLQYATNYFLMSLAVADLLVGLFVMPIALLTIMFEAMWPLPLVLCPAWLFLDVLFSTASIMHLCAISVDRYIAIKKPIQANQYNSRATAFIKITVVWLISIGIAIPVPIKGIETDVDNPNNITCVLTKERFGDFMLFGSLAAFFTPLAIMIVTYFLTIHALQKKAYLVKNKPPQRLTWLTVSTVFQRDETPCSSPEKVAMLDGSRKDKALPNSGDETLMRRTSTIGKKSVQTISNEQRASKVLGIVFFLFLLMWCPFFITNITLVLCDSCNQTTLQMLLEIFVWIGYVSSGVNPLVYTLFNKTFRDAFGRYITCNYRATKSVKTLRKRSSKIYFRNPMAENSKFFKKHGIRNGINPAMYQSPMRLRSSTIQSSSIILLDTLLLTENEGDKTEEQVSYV

Turning to `Cc1cc(-c2ccccc2)nnc1NCCN1CCOCC1` [minaprine], the IC50 at human 5-HT2b receptor is 863 ± 8 nM. Besides, the “Risk for cardiotoxicity, drowsiness, or weight gain” value in data set [1] was “low risk”.

For the compound `Cc1nc2n(c(=O)c1CCN1CCC(c3noc4cc(F)ccc34)CC1)CCCC2` [risperidone], the “Basal (constitutive) 5-HT2bR activity” value with h5-HT2b and m5-HT2b is given as “inhibited basal 5‐HT2bR”.
